In publication PMC4633329 (Chemistry and physics of lipids, 2015):
≈ marks a conversion by molar mass, not a printed value. Where “and” joins values, the source holds several entries; their conditions need not be identical. Equal entries are not always repeated. Where two headings read alike, the source gives them in different places.

How the values were obtained:
[1] = target: FABP; conditions: read-out: Dissociation Constant KFABP; flux model input; ref [15]; [45]; cited from earlier work
[2] = target: Mb (Equus caballus, UniProt P68082); test: Optical spectra; set-up: species or system horse
[3] = in the cell, cited from earlier work
[4] = OA solubility from NMR visible EFG; type: physicochemical
[5] = cited from earlier work
[6] = target: MbCN (Equus caballus, UniProt P68082); test: 1H NMR titration of MbCN with OA; type: binding, horse
Procedure, shortened: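 Horse metMb converted to MbCN with 5-fold excess KCN in 30mM Tris, 1mM EDTA, pH 7.4. OA stock (10 or 100mM, pH 8.5, 65°C) added to 0.2-0.8 mM MbCN at 35°C (OA:Mb up to 60:1). 1H NMR at 600 MHz, 35°C, Watergate, 10% D2O, TSP reference. Heme methyl intensity loss fitted to a specific plus non-specific 2-site model by Marquardt-Levenberg regression.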

[7] = pK of OA by NMR pH titration; type: physicochemical; conditions: 0.8 mM OA, 35 °C, 1H NMR, referenced to peak position at pH 12.14
[8] = tested on: deoxy Mb; conditions: ref [47]; [48]; cited from earlier work
[9] = target: MbCN; conditions: read-out: MbCN-PA Kd; ref [47]; [48]; cited from earlier work
[10] = target: MbCO; conditions: read-out: MbCO-PA Kd; ref [47]; [48]; cited from earlier work
[11] = tested on: Mb; conditions: 25:1 ratio of SDS to Mb; ref [50]; cited from earlier work

Sequence of Mb (Equus caballus, UniProt P68082) (P68082 whole entry): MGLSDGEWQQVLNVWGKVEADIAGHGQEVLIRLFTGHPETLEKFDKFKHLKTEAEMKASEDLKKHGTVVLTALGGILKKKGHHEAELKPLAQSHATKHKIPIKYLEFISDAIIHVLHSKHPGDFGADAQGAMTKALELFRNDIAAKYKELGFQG
Sequence of MbCN (Equus caballus, UniProt P68082) (P68082 whole entry): as above

## CCCCCCCC/C=C\CCCCCCCC(=O)O [OA, oleic acid]
[1]
  Kd: 14 nM
[2]; OA:Mb of 5:1 to 50:1
  hemichrome formation in optical spectra: do not detect any signs of hemichrome formation
[2]; OA:Mb of 50:1
  reduction in Soret band intensity: 5%
[2]; OA:Mb of 50:1, shifts from 422
  Soret band position: 420 nm
[2]; OA:Mb ratio up to 5:1
  perturbation of Mb Soret band at 422 nm: no significant perturbation
[2]; OA:Mb ratios 20:1 to 50:1
  reduction in Soret band intensity: < 5%
[2]; OA:Mb ratios 20:1 to 50:1, 422 nm without OA
  Soret band position: 420 nm
[2]; OA:Mb up to 50:1
  metMb signal in optical spectra: no detectable metMb signal
[3]; highest reported value, ref [52]
  Diffusion Constant, Fatty acid (DOA): 4.6 × 10^−6 cm^2s^−1
[4]; 0.8mM MbCN in Tris, pH 7.4 35°C, 0.0904g/100g total OA added
  Solubility: 7.03×10^−2 g/100g
[4]; 10.8mM MbCN in phosphate, pH 7.4 35°C, 0.0904g/100g total OA added
  Solubility: 6.59×10^−2 g/100g
[4]; 30 mM Tris buffer, 35 °C, pH 7.4, aqueous buffer, kinetic from dmso stock
  Solubility: 1430 µM (≈ 404 µg/mL)
[4]; 30 mM Tris buffer, 35 °C, pH 12, aqueous buffer, kinetic from dmso stock
  Solubility: 2990 µM (≈ 845 µg/mL)
[4]; 30 mM Tris buffer, pH 7.4 35°C, 0.0904g/100g total OA added
  Solubility: 4.04×10^−2 g/100g
[4]; 30 mM Tris buffer, pH 12 35°C, 0.0904g/100g total OA added
  Solubility: 8.45×10^−2 g/100g
[4]; 100 mM phosphate buffer, 35 °C, pH 7.4, aqueous buffer, kinetic from dmso stock
  Solubility: 1260 µM (≈ 356 µg/mL)
[4]; 100 mM phosphate buffer, pH 7.4 35°C, 0.0904g/100g total OA added
  Solubility: 3.56×10^−2 g/100g
[5]; 66 mM phosphate buffer, pH 7.4 at 37°C, ref [53], listed as Oleate
  Solubility: 1.00×10^−6 M and 2.83×10^−5 g/100g
[5]; 0.2 M HEPES, pH 7.4 at 37°C, ref [46], listed as Oleate
  Solubility: 6.00×10^−6 M and 1.70×10^−4 g/100g
[5]; 95% of ethanol at 20°C, ref [22]
  Solubility: ∞
[5]; Acetone at 20°C, ref [22]
  Solubility: ∞
[5]; Benzene at 20°C, ref [22]
  Solubility: ∞
[6]; Dissociation Constant KMb2 (non-specific binding), 2-site model, high OA:Mb
  Kd: 37 mM
[6]; apparent Kd (Kd1, KMb1), specific OA binding to MbCN, heme 8-CH3 signal loss, OA:Mb < 2:1, pH 7.4, 35 °C
  Kd: 0.045 mM
[7]
  pK from peak B: 8.22
  pK from peak D: 8.07

## CCCCCCCCCCCCCCCC(=O)O [PA, palmitate]
[8]
  PA interaction with deoxy Mb: does not interact specifically or non-specifically
[9]
  Kd: 43 µM
[10]
  Kd: 39 to 48 µM

## CCCCCCCCCCCCOS(=O)(=O)[O-].[Na+] [SDS, sodium dodecyl sulfate]
[11]
  loss of Soret band signal intensity: 25%

B1: Mb: myoglobin; solutions prepared from lyophilized horse heart protein (protein, UniProt P68082 2-154, looked up)
Myoglobin: GLSDGEWQQVLNVWGKVEADIAGHGQEVLIRLFTGHPETLEKFDKFKHLKTEAEMKASEDLKKHGTVVLTALGGILKKKGHHEAELKPLAQSHATKHKIPIKYLEFISDAIIHVLHSKHPGDFGADAQGAMTKALELFRNDIAAKYKELGFQG
[3]; ref [34]
  Diffusion Constant, Myoglobin (DMb): 7.85 × 10^−7 cm^2s^−1
